Measurements: ChEMBL document CHEMBL1926569, “Novel (E)-1-(4-methyl-2-(alkylamino)thiazol-5-yl)-3-arylprop-2-en-1-ones as potent antimicrobial agents” (2011)
≈ marks a conversion by molar mass, not a printed value.

Experiments:
Trichoderma viride [1] = experiment: Antifungal activity against Trichoderma viride IAM 5061 incubated for 72 hrs followed by serial sub-cultivation for 72 hrs by serial dilution technique; assay type: functional; conditions: IAM 5061, 72 h
How it was run: (§1)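 MFC: material from 72 h malt broth microdilution wells was serially sub-cultured into fresh broth plates and incubated a further 72 h at 28 °C. Fungicidal concentration is taken from growth after sub-culture. Duplicate, repeated three times.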

Aspergillus fumigatus [2] = experiment: Antifungal activity against Aspergillus fumigatus isolated from human incubated for 72 hrs followed by serial sub-cultivation for 72 hrs by serial dilution technique; assay type: functional; how it was run: as §1
Talaromyces funiculosus [3] = experiment: Antifungal activity against Penicillium funiculosum ATCC 36839 incubated for 72 hrs followed by serial sub-cultivation for 72 hrs by serial dilution technique; assay type: functional; conditions: ATCC 36839, 72 h; how it was run: as §1
Trichoderma viride [4] = experiment: Antifungal activity against Trichoderma viride IAM 5061 after 72 hrs by serial dilution technique; assay type: functional; conditions: IAM 5061, 72 h
How it was run: (§2)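 Modified microdilution in 96-well plates. Fungi were kept on malt agar at 4 °C. Spores were washed off in sterile 0.85% saline with 0.1% Tween 80. Compounds were dissolved at 1 mg/ml in 5% DMSO with 0.1% Tween 80 and added to malt broth with inoculum. Plates were shaken at 160 rpm for 72 h at 28 °C. Duplicate, repeated three times.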

Penicillium ochrochloron [5] = experiment: Antifungal activity against Penicillium ochrochloron ATCC 9112 incubated for 72 hrs followed by serial sub-cultivation for 72 hrs by serial dilution technique; assay type: functional; conditions: ATCC 9112, 72 h; how it was run: as §1
Talaromyces funiculosus [6] = experiment: Antifungal activity against Penicillium funiculosum ATCC 36839 after 72 hrs by serial dilution technique; assay type: functional; conditions: ATCC 36839, 72 h; how it was run: as §2
Penicillium ochrochloron [7] = experiment: Antifungal activity against Penicillium ochrochloron ATCC 9112 after 72 hrs by serial dilution technique; assay type: functional; conditions: ATCC 9112, 72 h; how it was run: as §2
Aspergillus ochraceus [8] = experiment: Antifungal activity against Aspergillus ochraceus ATCC 12066 after 72 hrs by serial dilution technique; assay type: functional; conditions: ATCC 12066, 72 h; how it was run: as §2
Aspergillus niger [9] = experiment: Antifungal activity against Aspergillus niger ATCC 6275 incubated for 72 hrs followed by serial sub-cultivation for 72 hrs by serial dilution technique; assay type: functional; conditions: ATCC 6275, 72 h; how it was run: as §1
Candida albicans [10] = experiment: Antifungal activity against Candida albicans isolated from human after 72 hrs by serial dilution technique; assay type: functional; how it was run: as §2
Aspergillus flavus [11] = experiment: Antifungal activity against Aspergillus flavus ATCC 9643 after 72 hrs by serial dilution technique; assay type: functional; conditions: ATCC 9643, 72 h; how it was run: as §2
Aspergillus ochraceus [12] = experiment: Antifungal activity against Aspergillus ochraceus after 72 hrs by serial dilution technique
Candida albicans [13] = experiment: Antifungal activity against Candida albicans isolated from human incubated for 72 hrs followed by serial sub-cultivation for 72 hrs by serial dilution technique; assay type: functional; how it was run: as §1
Aspergillus niger [14] = experiment: Antifungal activity against Aspergillus niger ATCC 6275 after 72 hrs by serial dilution technique; assay type: functional; conditions: ATCC 6275, 72 h; how it was run: as §2
Aspergillus ochraceus [15] = experiment: Antifungal activity against Aspergillus ochraceus ATCC 12066 incubated for 72 hrs followed by serial sub-cultivation for 72 hrs by serial dilution technique; assay type: functional; conditions: ATCC 12066, 72 h; how it was run: as §1
Aspergillus flavus [16] = experiment: Antifungal activity against Aspergillus flavus ATCC 9643 incubated for 72 hrs followed by serial sub-cultivation for 72 hrs by serial dilution technique; assay type: functional; conditions: ATCC 9643, 72 h; how it was run: as §1
Listeria monocytogenes [17] = experiment: Antibacterial activity against Listeria monocytogenes NCTC 7973 incubated for 24 hrs followed by serial sub-cultivation for 24 hrs by microdilution; assay type: functional; conditions: NCTC 7973, 24 h
How it was run: (§3)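 MBC: after the 24 h LB broth microdilution (1.0 × 10⁴ CFU per well, 160 rpm), wells were serially sub-cultured into fresh broth plates and incubated a further 24 h. MBC is the lowest concentration with no visible growth, taken as 99.5% killing of the original inoculum. Duplicate, repeated three times.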

Candida albicans [18] = experiment: Ratio of bifonazole to compound for Candida albicans isolated from human; assay type: functional
Talaromyces funiculosus [19] = experiment: Ratio of bifonazole to compound for Penicillium funiculosum ATCC 36839; assay type: functional
Listeria monocytogenes [20] = experiment: Antibacterial activity against Listeria monocytogenes NCTC 7973 after 24 hrs by microdilution method; assay type: functional; conditions: NCTC 7973, 24 h
How it was run: (§4)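 Broth microdilution in 96-well plates. Bacterial suspensions were adjusted in sterile saline to 1.0 × 10⁵ CFU/ml, prepared daily and kept at 4 °C. Compound was added to LB broth with 1.0 × 10⁴ CFU per well and shaken at 160 rpm for 24 h at […] (so in the source). MIC is the lowest concentration with no visible growth under a binocular microscope. OD655 was also read. Duplicate, repeated three times.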

Escherichia coli [21] = experiment: Antibacterial activity against Escherichia coli ATCC 35210 after 24 hrs by microdilution method; assay type: functional; conditions: ATCC 35210, 24 h; how it was run: as §4
Pseudomonas aeruginosa [22] = experiment: Antibacterial activity against Pseudomonas aeruginosa ATCC 27853 after 24 hrs by microdilution method; assay type: functional; conditions: ATCC 27853, 24 h; how it was run: as §4
Trichoderma viride [23] = experiment: Ratio of bifonazole to compound for Trichoderma viride IAM 5061; assay type: functional
Bacillus cereus [24] = experiment: Antibacterial activity against clinical isolate of Bacillus cereus incubated for 24 hrs followed by serial sub-cultivation for 24 hrs by microdilution; assay type: functional; how it was run: as §3
Salmonella typhimurium [25] = experiment: Antibacterial activity against Salmonella Typhimurium ATCC 13311 incubated for 24 hrs followed by serial sub-cultivation for 24 hrs by microdilution; assay type: functional, Salmonella enterica subsp. enterica serovar Typhimurium; conditions: Salmonella enterica, ATCC 13311, 24 h; how it was run: as §3
Enterococcus faecalis [26] = experiment: Antibacterial activity against Enterococcus faecalis isolated from human after 24 hrs by microdilution method; assay type: functional; how it was run: as §4
Pseudomonas aeruginosa [27] = experiment: Antibacterial activity against Pseudomonas aeruginosa ATCC 27853 incubated for 24 hrs followed by serial sub-cultivation for 24 hrs by microdilution; assay type: functional; conditions: ATCC 27853, 24 h; how it was run: as §3
Aspergillus niger [28] = experiment: Ratio of bifonazole to compound for Aspergillus niger ATCC 6275; assay type: functional
Bacillus cereus [29] = experiment: Antibacterial activity against clinical isolate of Bacillus cereus after 24 hrs by microdilution method; assay type: functional; how it was run: as §4
Micrococcus flavus [30] = experiment: Antibacterial activity against Micrococcus flavus ATCC 10240 after 24 hrs by microdilution method; assay type: functional; conditions: ATCC 10240, 24 h; how it was run: as §4
Enterococcus faecalis [31] = experiment: Antibacterial activity against Enterococcus faecalis isolated from human incubated for 24 hrs followed by serial sub-cultivation for 24 hrs by microdilution; assay type: functional; how it was run: as §3
Staphylococcus aureus [32] = experiment: Antibacterial activity against Staphylococcus aureus ATCC 6538 incubated for 24 hrs followed by serial sub-cultivation for 24 hrs by microdilution method; assay type: functional; conditions: ATCC 6538, 24 h; how it was run: as §3
Penicillium ochrochloron [33] = experiment: Ratio of bifonazole to compound for Penicillium ochrochloron ATCC 9112; assay type: functional
Aspergillus fumigatus [34] = experiment: Ratio of ketoconazole to compound for Aspergillus fumigatus isolated from human; assay type: functional
Pseudomonas aeruginosa [35] = experiment: Ratio of ampicillin MIC to compound MIC for Pseudomonas aeruginosa ATCC 27853; assay type: functional
Salmonella typhimurium [36] = experiment: Antibacterial activity against Salmonella Typhimurium ATCC 13311 after 24 hrs by microdilution method; assay type: functional, Salmonella enterica subsp. enterica serovar Typhimurium; conditions: Salmonella enterica, ATCC 13311, 24 h; how it was run: as §4
Escherichia coli [37] = experiment: Antibacterial activity against Escherichia coli ATCC 35210 incubated for 24 hrs followed by serial sub-cultivation for 24 hrs by microdilution; assay type: functional; conditions: ATCC 35210, 24 h; how it was run: as §3
Aspergillus ochraceus [38] = experiment: Ratio of bifonazole to compound for Aspergillus ochraceus ATCC 12066; assay type: functional
Staphylococcus aureus [39] = experiment: Antibacterial activity against Staphylococcus aureus ATCC 6538 after 24 hrs by microdilution method; assay type: functional; conditions: ATCC 6538, 24 h; how it was run: as §4
Micrococcus flavus [40] = experiment: Antibacterial activity against Micrococcus flavus ATCC 10240 incubated for 24 hrs followed by serial sub-cultivation for 24 hrs by microdilution; assay type: functional; conditions: ATCC 10240, 24 h; how it was run: as §3
Penicillium ochrochloron [41] = experiment: Ratio of ketoconazole to compound for Penicillium ochrochloron ATCC 9112; assay type: functional
Aspergillus ochraceus [42] = experiment: Ratio of ketoconazole to compound for Aspergillus ochraceus ATCC 12066; assay type: functional
Candida albicans [43] = experiment: Ratio of ketoconazole to compound for Candida albicans isolated from human; assay type: functional

## CC(=O)N1CCN(c2ccc(OCC3COC(Cn4ccnc4)(c4ccc(Cl)cc4Cl)O3)cc2)CC1 (centres undefined) [KETOCONAZOLE]
Trichoderma viride [1]
  MFC: 5700 µM (≈ 3030 µg/mL)
Aspergillus fumigatus [2]
  MFC: 950 µM (≈ 505 µg/mL)
Talaromyces funiculosus [3]
  MFC: 950 µM (≈ 505 µg/mL)
Trichoderma viride [4]
  MIC: 4750 µM (≈ 2520 µg/mL)
Penicillium ochrochloron [5]
  MFC: 3800 µM (≈ 2020 µg/mL)
Talaromyces funiculosus [6]
  MIC: 380 µM (≈ 202 µg/mL)
Penicillium ochrochloron [7]
  MIC: 3800 µM (≈ 2020 µg/mL)
Aspergillus ochraceus [8]
  MIC: 380 µM (≈ 202 µg/mL)
Aspergillus niger [9]
  MFC: 950 µM (≈ 505 µg/mL)
Candida albicans [10]
  MIC: 380 µM (≈ 202 µg/mL)
Aspergillus flavus [11]
  MIC: 2850 µM (≈ 1510 µg/mL)
Aspergillus ochraceus [12]
  MIC: 380 µM (≈ 202 µg/mL)
Candida albicans [13]
  MFC: 950 µM (≈ 505 µg/mL)
Aspergillus niger [14]
  MIC: 380 µM (≈ 202 µg/mL)
Aspergillus ochraceus [15]
  MFC: 950 µM (≈ 505 µg/mL)
Aspergillus flavus [16]
  MFC: 3800 µM (≈ 2020 µg/mL)

## CCNc1nc(C)c(C(=O)/C=C/c2ccccc2)s1
Trichoderma viride [1]
  MFC: 73.5 µM (≈ 20 µg/mL)
Listeria monocytogenes [17]
  MBC: 110 µM (≈ 30 µg/mL)
Aspergillus fumigatus [2]
  MFC: 73.5 µM (≈ 20 µg/mL)
Candida albicans [18]
  Ratio: 10
Talaromyces funiculosus [19]
  Ratio: 10
Listeria monocytogenes [20]
  MIC: 110 µM (≈ 30 µg/mL)
Escherichia coli [21]
  MIC: 73.5 µM (≈ 20 µg/mL)
Talaromyces funiculosus [3]
  MFC: 73.5 µM (≈ 20 µg/mL)
Pseudomonas aeruginosa [22]
  MIC: 73.5 µM (≈ 20 µg/mL)
Trichoderma viride [4]
  MIC: 36.8 µM (≈ 10 µg/mL)
Trichoderma viride [23]
  Ratio: 10
Penicillium ochrochloron [5]
  MFC: 73.5 µM (≈ 20 µg/mL)
Bacillus cereus [24]
  MBC: 73.5 µM (≈ 20 µg/mL)
Salmonella typhimurium [25]
  MBC: 91.9 µM (≈ 25 µg/mL)
Talaromyces funiculosus [6]
  MIC: 36.8 µM (≈ 10 µg/mL)
Enterococcus faecalis [26]
  MIC: 55.1 µM (≈ 15 µg/mL)
Penicillium ochrochloron [7]
  MIC: 36.8 µM (≈ 10 µg/mL)
Pseudomonas aeruginosa [27]
  MBC: 73.5 µM (≈ 20 µg/mL)
Aspergillus niger [28]
  Ratio: 10
Aspergillus ochraceus [8]
  MIC: 73.5 µM (≈ 20 µg/mL)
Aspergillus niger [9]
  MFC: 73.5 µM (≈ 20 µg/mL)
Candida albicans [10]
  MIC: 36.8 µM (≈ 10 µg/mL)
Bacillus cereus [29]
  MIC: 73.5 µM (≈ 20 µg/mL)
Aspergillus flavus [11]
  MIC: 73.5 µM (≈ 20 µg/mL)
Aspergillus ochraceus [12]
  MIC: 36.8 µM (≈ 10 µg/mL)
Candida albicans [13]
  MFC: 73.5 µM (≈ 20 µg/mL)
Aspergillus niger [14]
  MIC: 55.1 µM (≈ 15 µg/mL)
Micrococcus flavus [30]
  MIC: 91.9 µM (≈ 25 µg/mL)
Enterococcus faecalis [31]
  MBC: 73.5 µM (≈ 20 µg/mL)
Staphylococcus aureus [32]
  MBC: 110 µM (≈ 30 µg/mL)
Penicillium ochrochloron [33]
  Ratio: 10
Aspergillus ochraceus [15]
  MFC: 91.9 µM (≈ 25 µg/mL)
Aspergillus fumigatus [34]
  Ratio: 10
Pseudomonas aeruginosa [35]
  Ratio: 10
Salmonella typhimurium [36]
  MIC: 36.8 µM (≈ 10 µg/mL)
Escherichia coli [37]
  MBC: 110 µM (≈ 30 µg/mL)
Aspergillus ochraceus [38]
  Ratio: 10
Staphylococcus aureus [39]
  MIC: 73.5 µM (≈ 20 µg/mL)
Micrococcus flavus [40]
  MBC: 110 µM (≈ 30 µg/mL)
Penicillium ochrochloron [41]
  Ratio: 10
Aspergillus ochraceus [42]
  Ratio: 10
Aspergillus flavus [16]
  MFC: 91.9 µM (≈ 25 µg/mL)
Candida albicans [43]
  Ratio: 10
